Hits are enriched below; roughly 2% of the tested compounds scored in any of these assays.
HIF act = HIF pathway transcriptional activation; U2OS HRE-luciferase reporter, luminescence; normalized: DMSO 0%, desferrioxamine 100%; activation, % at 7.5 µM (by protocol); 0.32% of 300,000 active;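 active = mean activation of at least 10% of the iron chelator positive control signal, with at least half of replicates also reaching 10%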
T cruzi repl = T. cruzi replication inhibition | T. cruzi beta-gal in NIH3T3, luminescence, 90 h | inhibition, % (test concentration not listed) | 1.4% of 300,000 active;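 active = mean inhibition across valid replicates above about 55%, limit read from the data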;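 also: signal also drops with host cell toxicity which is not excluded here; higher percent means less beta-gal luminescence so fewer parasites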
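Incubation – ≥90 h infection period, 3 h prior cell attachment · System – NIH/3T3 fibroblasts plus reporter T. cruzi · Doses – compound pinned at 50 nL/well, DMSO · Read-out basis – percent inhibition of parasite-derived β-gal signal · Signal – luminescent β-galactosidase signal after 60 min lysis · Also added – 5000 T. cruzi trypomastigotes/well · Medium – Low-serum DMEM with 2% FBS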
ARNT-TACC3 inh = ARNT/TACC3 interaction disruption; Q9Y6A5; AlphaScreen His-ARNT PAS-B/GST-TACC3 binding, luminescence; TACC3 fragment carries E629A point mutation; inhibition, % at 9.99 µM; 0.66% of 390,000 active;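 active = mean inhibition of replicates at least 50% and at least half of replicates each reaching 50%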
AI-2 QS modul = Vibrio harveyi AI-2 quorum sensing modulation; Vibrio harveyi JMH597 AI-2 luminescence/OD600 ratio, 9 h; hits give low values; strain lacks LuxN and CqsS sensors; 0 = neutral-control median; AID 2094; 0.4% of 300,000 active; activity change, % at 7.5 µM; in the data active = activity change below about -75%, passing the limit was not always enough;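 also: luminescence divided by OD600 gain over 9 h not by final OD600 alone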
A number is an active result; n = inactive; u = inconclusive; x = not tested or not shown.

SMILES	HIF act	T cruzi repl	ARNT-TACC3 inh	AI-2 QS modul
C[C@H](CO)N1C[C@H](C)[C@@H](CN(C)C(=O)CN(C)C)Oc2ncc(C3=CCCC3)cc2C1=O	x	x	n	x
Cc1ccc2nc(N(CCCN(C)C)C(=O)c3cc4ccccc4oc3=O)sc2c1	n	60	n	n
O=C(C[C@H]1CC[C@@H]2[C@H](COC[C@@H](O)CN2Cc2cccc(C(F)(F)F)c2)O1)NCCc1ccccc1	x	x	n	x
CN1c2ccc(Br)cc2[C@@H]2[C@@H](CCN2C(=O)Nc2cccc(F)c2)[C@@H]1CO	x	x	n	x
Cc1ccc(S(=O)(=O)N2CCN(c3ccccn3)CC2)cc1	47.8	n	x	n
COc1ccc(NC(=O)Nc2ccc3c(c2)C(=O)N([C@@H](C)CO)C[C@@H](C)[C@H](CN(C)C(=O)C2CCCCC2)OCCCC[C@@H](C)O3)cc1	x	x	n	x
COc1ccc(OC)c(/C=N\NC(=O)c2ccc(-c3ccccc3)cc2)c1	x	x	n	n
CCCNC(=O)N1CC[C@@H]2[C@H]1c1cc(-c3ccc(F)cc3)ccc1N(C)[C@H]2CO	x	x	n	x
O=C(Cc1ccc([N+](=O)[O-])cc1)NCc1cccnc1	n	n	n	n
C(=N\Nc1ccc2nncn2n1)/c1ccccn1	n	n	51	n
O=C(Nc1ccncc1)c1cccc(S(=O)(=O)N2CCN(c3ccc(F)cc3)CC2)c1	n	58	n	n
COc1ccc(NC(=O)c2cccc(Cn3cc(Br)c([N+](=O)[O-])n3)c2)c(C)c1	n	68	n	n
O=[N+]([O-])c1ccc(Nc2ccccc2)c2nonc12	n	n	n	n
CCc1ccc(CCC(=O)Nc2ccc(OC)cc2)o1	n	n	n	n
COc1cccc(S(=O)(=O)Nc2ccc3c(c2)[C@@H]2C[C@@H](CC(=O)O)O[C@H](CO)[C@@H]2O3)c1	x	x	n	x
Cc1ncoc1C(=O)Nc1ncc([N+](=O)[O-])s1	n	n	n	n
CCOC(=O)N/N=C/c1ccccc1OCc1ccc(Cl)cc1	n	n	n	n
COc1ccc(C2CC(c3cccs3)=NN2C(=O)c2ccccc2)cc1OC (centres undefined)	n	n	n	n
CC(NC(=O)C12CC3CC(CC(O)(C3)C1)C2)c1ccc(Cl)cc1Cl (centres undefined)	16	n	n	n
CCN(CC)CCNC(=O)c1ccc(N2CCCCC2)c(NS(=O)(=O)c2ccc(C)cc2)c1	n	n	n	n
COc1cccc(/C=N/NC(=O)c2ccc(-c3ccccc3)cc2)c1O	47	n	n	n
CN1CCN(c2nc(Nc3cccc(C(F)(F)F)c3)nc(N3CCOCC3)n2)CC1	n	58	n	n
CC(C)Nc1nc(-c2ccccn2)nc(-c2ccccc2)c1C#N	n	n	x	n
CCN1CCN(c2ccc(S(=O)(=O)N3CCCCC3)cc2NC(=O)Cc2ccc(Cl)c(Cl)c2)CC1	n	63	n	n
O=[N+]([O-])c1cc(Cl)c(O)c2ncccc12	n	n	57	-88
SMILES	HIF act	T cruzi repl	ARNT-TACC3 inh	AI-2 QS modul
Cc1ccccc1OCCCC(=O)Nc1ccc2c(c1)OCO2	n	n	n	n
COCC#Cc1ccc([C@H]2[C@@H](CO)N3CCCCN(C(=O)Nc4cc(F)ccc4F)C[C@@H]23)cc1	x	x	n	x
CC(C)NC(=O)N1[C@H](CO)[C@@H](c2ccccc2)[C@H]1CN(C)C(=O)c1cccnc1	x	x	n	x
CNC(=O)C[C@H]1CC[C@@H]2[C@H](COc3ccc(NC(=O)C4CCCCC4)cc3C(=O)N2C)O1	x	x	n	x
O=C(N/N=C/c1ccccc1O)c1ccncc1	n	n	66	n
CN1c2ccc(-c3ccccc3F)cc2[C@@H]2[C@@H](CCN2S(=O)(=O)c2ccccc2F)[C@H]1CO	x	x	n	x
CCS(=O)(=O)N1CCN(c2ccc(C(=O)N3CCOCC3)cc2[N+](=O)[O-])CC1	n	n	n	n
CC(=O)N(CCC(Cc1ccccc1)c1ccc2c(c1)OCO2)Cc1ccc(Cl)cc1 (centres undefined)	n	64	n	n
Cc1cc2nc3c(=O)n(CCc4ccccc4)c(=O)[nH]c3nc2cc1N	n	56	n	n
O=[N+]([O-])c1cc(F)c2cccnc2c1O	n	n	70	u
C[C@H]1CN([C@@H](C)CO)C(=O)Cc2cc(NS(=O)(=O)c3cn(C)cn3)ccc2O[C@@H]1CN(C)Cc1ccc(C(=O)Nc2ccccc2N)cc1	x	x	n	x
O=C(N/N=C/c1cc(Br)ccc1O)c1ccncc1	34	n	61	-94
COc1ccc(/C=N/Nc2nc3ccccc3o2)cc1O	n	n	44	n
C/C=C/c1ccc2c(c1)O[C@@H](CN(C)C(=O)CN1CCOCC1)[C@H](C)CN([C@H](C)CO)S2(=O)=O	x	x	n	x
O=C(C[N+]1(CC#Cc2ccccc2)CCCCC1)c1ccccc1	n	n	n	n
Oc1ccc(/C=N/NC(=S)Nc2cccnc2)c(O)c1O	n	n	63.6	n
Cc1ccccc1C1c2[nH]c3ccccc3c2C[C@H]2C(=O)N(C3CCN(Cc4ccccc4)CC3)CC(=O)N12 (some centres undefined)	n	61	n	n
Cc1cc(C(=O)N(C)CC2CCCN(CCc3ccc(F)cc3)C2)c(C)o1 (centres undefined)	n	56	n	n
O=[N+]([O-])c1ccc(Sc2cccc[n+]2[O-])c2nonc12	n	n	62	-129
CCOc1ccc(NC(=O)CCSc2nc3c(c(CC)c2C#N)C(=O)CC(C)(C)C3)cc1	n	55.0	n	n
Oc1c(I)cc(Cl)c2cccnc12	n	n	n	-108
CCC(=O)N1[C@H](CO)[C@H](c2ccc(-c3ccc(F)cc3)cc2)[C@H]1CNC(C)=O	x	x	n	x
CN1CCN(NC(=O)c2cn(-c3ccccc3)nc2-c2cccc(Br)c2)CC1	n	55.9	n	n
COc1ccc(CN2CCN(CC3CC3)CC2CCO)c(C)c1C (centres undefined)	n	n	n	n
Cc1oc(C)c2c(=O)ccc3c(c12)OC(N)=C(C#N)C3c1ccccc1 (centres undefined)	n	n	n	n
CC12CCC(C(=O)N3CCN(C(c4ccccc4)c4ccccc4)CC3)(OC1=O)C2(C)C (centres undefined)	n	56	n	n
C[C@H]1CN([C@@H](C)CO)C(=O)c2cc(NC(=O)CCCN(C)C)ccc2O[C@H]1CN(C)Cc1ccc(C(F)(F)F)cc1	x	x	n	x
O=C(NCCCn1ccnc1)C(=O)NCC1OCCN1S(=O)(=O)c1ccc2c(c1)OCCO2 (centres undefined)	n	n	64.1	n
Cc1cccc(N2CCN(Cc3ccc([N+](=O)[O-])o3)CC2)c1C	n	58	n	n

High-throughput results from PubChem.
